Results published in ChEMBL document CHEMBL1681705, “Optimisation of ITK inhibitors through successive iterative design cycles” (Bioorg Med Chem Lett, 2011).

Assays:
[1] = molecular target: Tyrosine-protein kinase Lyn (Homo sapiens) (UniProt P07948); assay: Inhibition of Lyn at 1 uM
Procedure, shortened: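 Single-point screen within a 108-kinase selectivity panel. Each kinase was tested with inhibitor at 0.1 and 1.0 micromolar, and activity was recorded as percent inhibition.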

[2] = molecular target: Death-associated protein kinase 2 (Homo sapiens) (UniProt Q9UIK4); assay: Inhibition of DAPK2 at 1 uM; values are per cent of control
Death-associated protein kinase 2 (Homo sapiens), sequence (Q9UIK4 whole entry, looked up): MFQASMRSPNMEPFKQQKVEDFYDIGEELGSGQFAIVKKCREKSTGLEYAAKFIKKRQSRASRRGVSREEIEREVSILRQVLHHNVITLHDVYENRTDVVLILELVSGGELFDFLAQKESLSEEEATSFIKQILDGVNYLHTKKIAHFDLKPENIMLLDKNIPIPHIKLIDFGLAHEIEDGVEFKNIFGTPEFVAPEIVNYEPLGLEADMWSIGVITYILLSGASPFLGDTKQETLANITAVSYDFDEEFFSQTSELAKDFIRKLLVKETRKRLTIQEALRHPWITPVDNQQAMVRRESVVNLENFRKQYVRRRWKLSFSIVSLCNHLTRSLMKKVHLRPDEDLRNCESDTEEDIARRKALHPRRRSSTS

[3] = molecular target: Mitogen-activated protein kinase 11 (Homo sapiens) (UniProt Q15759); assay: Inhibition of SAPK2b at 0.1 uM; values are per cent of control
[4] = molecular target: Serine/threonine-protein kinase pim-1 (Homo sapiens) (UniProt P11309); assay: Inhibition of Pim-1 at 1 uM; values are per cent of control
Serine/threonine-protein kinase pim-1 (Homo sapiens), sequence (P11309 whole entry, looked up): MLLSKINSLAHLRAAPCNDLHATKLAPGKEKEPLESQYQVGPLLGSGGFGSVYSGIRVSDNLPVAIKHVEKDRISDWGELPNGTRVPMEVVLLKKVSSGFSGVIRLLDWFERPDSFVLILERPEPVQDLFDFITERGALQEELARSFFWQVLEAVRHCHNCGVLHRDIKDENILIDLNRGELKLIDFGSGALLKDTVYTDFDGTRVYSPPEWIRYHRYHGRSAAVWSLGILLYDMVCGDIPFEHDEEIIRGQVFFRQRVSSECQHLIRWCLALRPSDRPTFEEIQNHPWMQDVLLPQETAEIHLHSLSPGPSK

[5] = molecular target: MAP kinase-interacting serine/threonine-protein kinase 2 (Homo sapiens) (UniProt Q9HBH9); assay: Inhibition of Mnk2 at 0.1 uM; values are per cent of control
MAP kinase-interacting serine/threonine-protein kinase 2 (Homo sapiens), sequence (Q9HBH9 whole entry, looked up): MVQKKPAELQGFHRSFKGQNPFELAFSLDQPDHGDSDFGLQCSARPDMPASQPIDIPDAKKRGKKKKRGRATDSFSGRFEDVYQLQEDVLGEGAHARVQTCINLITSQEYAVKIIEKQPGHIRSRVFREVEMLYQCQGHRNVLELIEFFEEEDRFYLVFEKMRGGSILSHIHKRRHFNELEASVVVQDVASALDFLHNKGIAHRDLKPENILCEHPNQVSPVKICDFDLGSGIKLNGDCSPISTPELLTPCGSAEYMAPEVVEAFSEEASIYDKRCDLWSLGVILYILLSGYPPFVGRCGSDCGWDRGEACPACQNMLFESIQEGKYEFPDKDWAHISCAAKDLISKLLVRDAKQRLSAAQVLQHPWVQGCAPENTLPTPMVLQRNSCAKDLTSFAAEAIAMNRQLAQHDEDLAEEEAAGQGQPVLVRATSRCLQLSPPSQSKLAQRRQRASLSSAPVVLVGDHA

[6] = molecular target: T1, Tyrosine-protein kinase JAK3 (Homo sapiens) (UniProt P52333); assay: Inhibition of JAK3 at 0.1 uM; values are per cent of control
T1 sequence (whole entry): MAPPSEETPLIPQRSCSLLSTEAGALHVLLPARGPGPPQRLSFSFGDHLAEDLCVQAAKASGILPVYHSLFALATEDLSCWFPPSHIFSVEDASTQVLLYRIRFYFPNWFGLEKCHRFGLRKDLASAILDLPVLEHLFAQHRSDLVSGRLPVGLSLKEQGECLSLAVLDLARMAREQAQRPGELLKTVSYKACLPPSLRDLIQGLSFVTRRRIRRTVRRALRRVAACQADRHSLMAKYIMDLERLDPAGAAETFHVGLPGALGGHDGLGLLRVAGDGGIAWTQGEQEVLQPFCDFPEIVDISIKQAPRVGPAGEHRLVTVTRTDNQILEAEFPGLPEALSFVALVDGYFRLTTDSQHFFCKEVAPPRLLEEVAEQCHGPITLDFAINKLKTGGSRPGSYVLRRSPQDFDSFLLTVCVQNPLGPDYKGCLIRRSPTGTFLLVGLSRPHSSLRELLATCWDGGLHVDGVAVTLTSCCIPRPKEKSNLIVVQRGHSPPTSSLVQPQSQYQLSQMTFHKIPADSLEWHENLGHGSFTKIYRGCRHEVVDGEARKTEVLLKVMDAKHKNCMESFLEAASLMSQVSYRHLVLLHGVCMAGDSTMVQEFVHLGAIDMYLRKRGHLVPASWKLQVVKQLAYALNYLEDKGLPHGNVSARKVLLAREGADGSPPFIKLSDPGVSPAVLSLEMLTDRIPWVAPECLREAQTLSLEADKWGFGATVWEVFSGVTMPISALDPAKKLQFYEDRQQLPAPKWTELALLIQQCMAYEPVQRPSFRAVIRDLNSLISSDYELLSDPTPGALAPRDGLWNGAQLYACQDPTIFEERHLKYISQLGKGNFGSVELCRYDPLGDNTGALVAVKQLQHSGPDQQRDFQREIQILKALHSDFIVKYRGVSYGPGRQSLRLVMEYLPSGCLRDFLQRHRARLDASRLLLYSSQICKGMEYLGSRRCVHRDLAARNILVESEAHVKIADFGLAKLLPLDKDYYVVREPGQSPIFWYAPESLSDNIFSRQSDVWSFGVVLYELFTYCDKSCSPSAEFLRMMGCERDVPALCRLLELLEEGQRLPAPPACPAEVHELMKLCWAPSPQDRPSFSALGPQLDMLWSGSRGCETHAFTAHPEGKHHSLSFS

[7] = molecular target: T2, Cytoplasmic tyrosine-protein kinase BMX (Homo sapiens) (UniProt P51813); assay: Inhibition of Bmx at 1 uM; values are per cent of control
T2 sequence (whole entry): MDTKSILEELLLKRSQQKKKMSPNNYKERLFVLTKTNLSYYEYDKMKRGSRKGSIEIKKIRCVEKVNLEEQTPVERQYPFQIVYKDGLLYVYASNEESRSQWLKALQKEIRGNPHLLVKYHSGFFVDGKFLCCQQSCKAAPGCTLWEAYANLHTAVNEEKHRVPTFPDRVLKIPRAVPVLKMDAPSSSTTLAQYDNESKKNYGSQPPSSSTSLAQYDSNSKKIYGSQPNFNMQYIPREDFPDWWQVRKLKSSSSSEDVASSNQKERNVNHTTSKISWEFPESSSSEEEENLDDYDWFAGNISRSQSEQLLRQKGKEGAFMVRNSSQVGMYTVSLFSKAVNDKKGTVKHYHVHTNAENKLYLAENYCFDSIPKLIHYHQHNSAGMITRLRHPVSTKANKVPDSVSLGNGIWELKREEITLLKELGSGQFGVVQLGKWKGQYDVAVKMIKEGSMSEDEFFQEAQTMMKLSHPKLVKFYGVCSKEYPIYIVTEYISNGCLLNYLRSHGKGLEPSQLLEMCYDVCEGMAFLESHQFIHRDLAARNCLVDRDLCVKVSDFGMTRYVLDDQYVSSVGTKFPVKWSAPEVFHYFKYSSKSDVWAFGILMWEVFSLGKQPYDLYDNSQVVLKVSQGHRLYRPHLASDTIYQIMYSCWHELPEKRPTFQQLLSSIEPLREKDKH

[8] = molecular target: Macrophage colony-stimulating factor 1 receptor (Homo sapiens) (UniProt P07333); assay: Inhibition of Fms at 1 uM; values are per cent of control
Macrophage colony-stimulating factor 1 receptor (Homo sapiens), sequence (P07333 whole entry): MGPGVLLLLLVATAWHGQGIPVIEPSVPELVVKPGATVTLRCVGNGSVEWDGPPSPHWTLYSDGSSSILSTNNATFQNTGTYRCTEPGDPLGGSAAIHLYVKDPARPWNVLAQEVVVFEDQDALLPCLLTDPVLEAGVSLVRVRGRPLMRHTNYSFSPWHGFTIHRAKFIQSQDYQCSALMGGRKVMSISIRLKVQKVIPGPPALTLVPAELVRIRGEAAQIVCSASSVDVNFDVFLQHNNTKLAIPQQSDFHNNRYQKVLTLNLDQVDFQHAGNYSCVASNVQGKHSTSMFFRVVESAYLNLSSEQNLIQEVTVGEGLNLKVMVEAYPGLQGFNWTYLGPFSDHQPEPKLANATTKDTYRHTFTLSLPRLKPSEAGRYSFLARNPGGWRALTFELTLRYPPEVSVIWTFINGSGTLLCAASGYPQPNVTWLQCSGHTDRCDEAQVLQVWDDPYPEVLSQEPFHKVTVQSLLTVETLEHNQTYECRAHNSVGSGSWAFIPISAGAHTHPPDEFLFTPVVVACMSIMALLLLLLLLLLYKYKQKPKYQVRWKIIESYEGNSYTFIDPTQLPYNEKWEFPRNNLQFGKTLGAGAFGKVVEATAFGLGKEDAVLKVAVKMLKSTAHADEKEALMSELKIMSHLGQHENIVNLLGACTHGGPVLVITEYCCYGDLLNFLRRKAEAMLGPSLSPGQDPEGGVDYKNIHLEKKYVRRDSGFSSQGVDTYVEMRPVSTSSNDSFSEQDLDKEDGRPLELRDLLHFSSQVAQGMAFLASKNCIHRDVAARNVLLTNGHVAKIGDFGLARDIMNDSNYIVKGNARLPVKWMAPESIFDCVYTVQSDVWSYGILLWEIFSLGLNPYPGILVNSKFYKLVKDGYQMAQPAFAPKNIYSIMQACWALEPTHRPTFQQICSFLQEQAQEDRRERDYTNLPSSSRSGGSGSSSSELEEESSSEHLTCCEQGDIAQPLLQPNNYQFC

[9] = molecular target: Epidermal growth factor receptor (Homo sapiens) (UniProt P00533); assay: Inhibition of EGFR at 1 uM; values are per cent of control
[10] = molecular target: Angiopoietin-1 receptor (Homo sapiens) (UniProt Q02763); assay: Inhibition of Tie2 at 0.1 uM; values are per cent of control
[11] = molecular target: Receptor-type tyrosine-protein kinase FLT3 (Homo sapiens) (UniProt P36888); assay: Inhibition of Flt3 at 1 uM; values are per cent of control
Receptor-type tyrosine-protein kinase FLT3 (Homo sapiens), sequence (P36888 whole entry): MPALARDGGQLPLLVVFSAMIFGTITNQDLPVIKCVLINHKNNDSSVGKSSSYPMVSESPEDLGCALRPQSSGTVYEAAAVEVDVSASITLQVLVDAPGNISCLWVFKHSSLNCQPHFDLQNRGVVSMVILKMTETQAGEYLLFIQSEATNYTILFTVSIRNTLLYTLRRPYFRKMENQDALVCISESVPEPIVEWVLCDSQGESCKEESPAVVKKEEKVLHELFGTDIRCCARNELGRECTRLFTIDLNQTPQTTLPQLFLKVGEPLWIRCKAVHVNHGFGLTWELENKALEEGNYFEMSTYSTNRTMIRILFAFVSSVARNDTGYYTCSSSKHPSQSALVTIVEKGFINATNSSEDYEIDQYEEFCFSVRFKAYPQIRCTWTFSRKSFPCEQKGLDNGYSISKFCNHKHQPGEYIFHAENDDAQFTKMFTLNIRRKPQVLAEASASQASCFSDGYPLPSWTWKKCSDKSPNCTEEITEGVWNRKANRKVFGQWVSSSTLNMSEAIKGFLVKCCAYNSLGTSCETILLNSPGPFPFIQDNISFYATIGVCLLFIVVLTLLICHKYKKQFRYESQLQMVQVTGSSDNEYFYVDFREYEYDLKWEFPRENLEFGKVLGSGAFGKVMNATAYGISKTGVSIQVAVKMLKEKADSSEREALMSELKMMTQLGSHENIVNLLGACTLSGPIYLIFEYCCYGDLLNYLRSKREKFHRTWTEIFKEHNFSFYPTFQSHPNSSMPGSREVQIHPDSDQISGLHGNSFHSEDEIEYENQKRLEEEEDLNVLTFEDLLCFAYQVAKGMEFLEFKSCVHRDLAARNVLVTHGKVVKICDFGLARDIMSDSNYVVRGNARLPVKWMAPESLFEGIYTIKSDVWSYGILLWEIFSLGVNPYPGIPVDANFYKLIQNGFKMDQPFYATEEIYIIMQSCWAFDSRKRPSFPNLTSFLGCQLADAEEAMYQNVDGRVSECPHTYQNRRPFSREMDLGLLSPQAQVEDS

[12] = molecular target: Tyrosine-protein kinase ABL1 (Homo sapiens) (UniProt P00519); assay: Inhibition of Abl at 1 uM; values are per cent of control
[13] = molecular target: Tyrosine-protein kinase Yes (Homo sapiens) (UniProt P07947); assay: Inhibition of Yes at 0.1 uM; values are per cent of control
Tyrosine-protein kinase Yes (Homo sapiens), sequence (P07947 2-543 limits assumed): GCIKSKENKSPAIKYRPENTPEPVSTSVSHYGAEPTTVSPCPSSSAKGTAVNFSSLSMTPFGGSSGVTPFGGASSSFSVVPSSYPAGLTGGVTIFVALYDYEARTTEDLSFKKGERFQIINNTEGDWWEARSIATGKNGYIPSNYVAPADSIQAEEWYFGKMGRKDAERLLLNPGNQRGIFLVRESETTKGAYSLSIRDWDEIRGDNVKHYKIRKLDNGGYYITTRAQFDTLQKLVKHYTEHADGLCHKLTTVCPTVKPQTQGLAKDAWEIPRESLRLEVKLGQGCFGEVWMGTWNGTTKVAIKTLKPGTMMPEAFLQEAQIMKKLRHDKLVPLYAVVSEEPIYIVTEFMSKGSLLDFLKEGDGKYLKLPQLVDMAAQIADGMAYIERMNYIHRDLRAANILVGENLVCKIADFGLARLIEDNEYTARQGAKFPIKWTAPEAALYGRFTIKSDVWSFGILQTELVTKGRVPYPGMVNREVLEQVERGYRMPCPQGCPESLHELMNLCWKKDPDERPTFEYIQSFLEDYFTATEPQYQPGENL

[14] = molecular target: Serine/threonine-protein kinase PLK3 (Homo sapiens) (UniProt Q9H4B4); assay: Inhibition of Plk3 at 1 uM; values are per cent of control
Serine/threonine-protein kinase PLK3 (Homo sapiens), sequence (Q9H4B4 whole entry, looked up): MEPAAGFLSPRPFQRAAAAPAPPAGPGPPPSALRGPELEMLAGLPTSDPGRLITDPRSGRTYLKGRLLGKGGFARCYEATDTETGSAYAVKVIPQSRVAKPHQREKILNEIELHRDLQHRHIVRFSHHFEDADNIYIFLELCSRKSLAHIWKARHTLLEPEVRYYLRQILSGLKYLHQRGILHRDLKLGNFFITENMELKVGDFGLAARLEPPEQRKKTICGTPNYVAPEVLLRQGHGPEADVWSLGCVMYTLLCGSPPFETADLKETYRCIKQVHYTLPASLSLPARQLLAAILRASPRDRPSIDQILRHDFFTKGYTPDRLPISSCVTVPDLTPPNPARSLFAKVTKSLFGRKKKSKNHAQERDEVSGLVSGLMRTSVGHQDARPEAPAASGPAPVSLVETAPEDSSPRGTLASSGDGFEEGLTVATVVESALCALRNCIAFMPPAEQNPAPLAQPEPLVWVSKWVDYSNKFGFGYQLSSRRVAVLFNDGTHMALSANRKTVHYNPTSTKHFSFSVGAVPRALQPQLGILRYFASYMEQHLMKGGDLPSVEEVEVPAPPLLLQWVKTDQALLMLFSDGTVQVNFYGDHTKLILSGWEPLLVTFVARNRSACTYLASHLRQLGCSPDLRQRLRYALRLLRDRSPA

[15] = molecular target: Cyclin-dependent kinase 7/ cyclin H (Homo sapiens) (UniProt P51946+P50613); assay: Inhibition of CDK7/cyclin H/MAT1 at 1 uM; values are per cent of control

Tyrosine-protein kinase Lyn (Homo sapiens), sequence (P07948 2-512 limits assumed): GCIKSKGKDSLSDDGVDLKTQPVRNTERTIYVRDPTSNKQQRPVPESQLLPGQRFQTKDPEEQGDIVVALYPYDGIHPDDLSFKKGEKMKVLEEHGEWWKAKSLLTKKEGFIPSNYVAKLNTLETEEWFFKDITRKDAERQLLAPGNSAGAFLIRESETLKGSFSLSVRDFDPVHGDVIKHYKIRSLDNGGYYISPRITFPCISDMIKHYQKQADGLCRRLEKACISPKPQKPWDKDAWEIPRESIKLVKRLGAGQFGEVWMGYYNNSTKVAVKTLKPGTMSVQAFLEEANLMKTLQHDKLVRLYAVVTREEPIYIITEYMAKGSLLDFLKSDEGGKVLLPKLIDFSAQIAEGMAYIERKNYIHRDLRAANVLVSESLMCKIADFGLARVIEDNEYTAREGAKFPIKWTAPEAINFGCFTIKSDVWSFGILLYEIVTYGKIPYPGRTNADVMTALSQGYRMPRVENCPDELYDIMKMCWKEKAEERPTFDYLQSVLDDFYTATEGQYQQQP

| Structure (SMILES) | inhibition [1] [%] | residual activity [2] [%] | residual activity [3] [%] | residual activity [4] [%] | residual activity [5] [%] | residual activity [6] [%] | residual activity [7] [%] | residual activity [8] [%] | residual activity [9] [%] | residual activity [10] [%] | residual activity [11] [%] | residual activity [12] [%] | residual activity [13] [%] | residual activity [14] [%] | residual activity [15] [%] |
| --- | --- | --- | --- | --- | --- | --- | --- | --- | --- | --- | --- | --- | --- | --- | --- |
| Cc1ccc2cc(-c3n[nH]c4ccc(NC5CCNC5)cc34)[nH]c2c1 (stereo not given) | 1 | 61 | 100 | 91 | 52 | 25 | -7 | 10 | 99 | 17 | 10 | 0 | 2 | 100 | 10 |
| Cc1ccc2cc(-c3n[nH]c4ccc(NC5CCN(Cc6ccccc6)CC5)cc34)[nH]c2c1 | 0 | 112 | 100 | 93 | 101 | 52 | 8 | 20 | -8 | 83 | 0 | 0 | -2 | 117 | 28 |
